Our source for the IC50, solubility and Activity values is ChEMBL document CHEMBL1140891, “Design, synthesis and biological evaluation of novel stilbene-based antitumor agents” (Bioorg Med Chem, 2009).

Calls of active or inactive are those of the source. The calls are words filed in the database; no cut-off is given here.

Data set [1] is described as follows: Cytotoxicity against human UCI101 cells after 48 hrs by alamar blue assay. Type of data set: functional, cell-based. To be noted: UCI101, 48 h. Put shortly:
(§1)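 MDA-MB231, MiaPaCa2 and SNU423 cells (ATCC) were grown in DMEM, and UCI-101 cells in IMDM. Both media had 10% FBS plus penicillin/streptomycin/glutamine, under 5% CO2. Cells were treated for 48 h at seven concentrations from 0 to 3.0. Alamar Blue was added at 1/10 volume and OD was read at 570 and 600 nm. % growth inhibition versus untreated cells used extinction-coefficient formula; IC50 from three experiments.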

Data set [2] can be described thus: Solubility in water. It counts as physicochemical.
In another data set the test system is MDA-MB-231. Put plainly: Cytotoxicity against human MDA-MB-231 cells after 48 hrs by alamar blue assay. Type of data set: functional, cell-based. To be noted: MDA-MB-231, 48 h. The method, boiled down:
as §1

A further data set has as its system MIA PaCa-2. Briefly: Cytotoxicity against human MIAPaCa2 cells after 48 hrs by alamar blue assay. It counts as functional, cell-based. To be noted: MIA PaCa-2, 48 h. The method, boiled down:
as §1
A general note: Resazurin is reduced to fluorescent resorufin, in cell work by metabolically active cells.

A further data set deals with SNU-423. Briefly: Cytotoxicity against human SNU423 cells after 48 hrs by alamar blue assay. Type of data set: functional, cell-based. To be noted: SNU-423, 48 h. Put shortly:
as §1

The nature of data set [3]: Inhibition of tubulin without microtubule associated protein polymerization at 5 uM after 60 mins.
A further data set concerns HL-60. Briefly: Induction of apoptosis in human HL60 cells by flow cytometry. Type of data set: functional, cell-based. (In general: In flow cytometry, cells or beads pass a laser one at a time.)

For `COc1cc(/C=C\c2ccc3ccn(C)c3c2)cc(OC)c1`, in data set [1], the IC50 (as a rule, the concentration at which inhibition is half-maximal) stood at 220 nM.
The same measure, in the same setting: the value for `C=CCOc1cc(/C=C\c2ccc(OC)c(N)c2)cc(OC)c1` was 200 nM; that for `COc1cc(/C=C\c2ccc(OC)c(N)c2)cc(OC(C)C)c1` was 100 nM.
As to `COc1cc(/C=C\c2ccc(OC)c(N)c2)cc(OC)c1.O=C(O)C(=O)O`, in data set [2], the solubility – broadly, the dissolved amount per volume that the medium holds – was below 1000 µg/mL.
For `COc1ccc(/C=C\c2cc(OC)c(OC)c(OC)c2)cc1O` [COMBRETASTATIN A4], the IC50 with MDA-MB-231 was 4 nM; in the data set with MIA PaCa-2 it was 8 nM; with SNU-423 it was 6 nM; in data set [1], 2 nM.
`COc1cc(O)cc(/C=C\c2ccc(OC)c(N)c2)c1`: the concentration for half-maximal inhibition (IC50) stood at 800 nM in the data set with MDA-MB-231, 700 nM with MIA PaCa-2, 2000 nM in the data set with SNU-423 and 800 nM in data set [1]. Moreover, the result in data set [3] was Active.
Consider `COc1ccc(/C=C\c2ccc3[nH]ccc3c2)cc1N`, for which, in data set [1], the half-inhibitory concentration (IC50) was determined as 5000 nM.
Regarding `COc1cc(/C=C\c2ccc3[nH]ccc3c2)cc(OC)c1`, the half-maximal inhibitory concentration (IC50) with MDA-MB-231 came out at 250 nM; with MIA PaCa-2, 200 nM; in the data set on SNU-423, 700 nM; in data set [1] it was 250 nM.
On to `COc1cc(/C=C\c2ccc(OC)c(NC(=O)OCCOCCOCCO)c2)cc(OC)c1`, for which the IC50 in data set [1] is above 10000 nM.
`COc1ccc(/C=C\c2ccc3c(ccn3C)c2)cc1N` displayed an IC50 in data set [1] of 200 nM. The same molecule returned a solubility in data set [2] below 1000 µg/mL.
On to `COc1cc(/C=C\c2ccc(OC)c(NC(=O)NCCN3CCOCC3)c2)cc(OC)c1`, for which, in data set [1], the IC50 was above 10000 nM.
Turning to `COc1cc(/C=C\c2ccc(OC)c(O)c2)cc(OC)c1`, the half-maximal inhibitory concentration (IC50) in the data set on SNU-423 stood at 15 nM; in data set [1], 30 nM; in the data set on HL-60, 30 nM.
Take `COc1cc(/C=C\c2ccc(OC)c(N)c2)cc(OCCO)c1`: the IC50 with MDA-MB-231 stood at 80 nM; in the data set on MIA PaCa-2, 180 nM; in the data set with SNU-423, 200 nM; in data set [1], 150 nM.
As to `CC[C@]1(O)C[C@H]2CN(CCc3c([nH]c4ccccc34)[C@@](C(=O)OC)(c3cc4c(cc3OC)N(C=O)[C@H]3[C@@](O)(C(=O)OC)[C@H](OC(C)=O)[C@]5(CC)C=CCN6CC[C@]43[C@@H]65)C2)C1` [VINCRISTINE], the IC50 in the data set with MDA-MB-231 is 15 nM; with MIA PaCa-2 it was 15 nM; in the data set on SNU-423 it was 10 nM; in data set [1], 20 nM.
`COc1cc(/C=C\c2ccc(OC)c(N)c2)cc(OC)c1` [listing 1 of 2 here] came in with a solubility in data set [2] below 1000 µg/mL.
As to `COc1cc(/C=C\c2ccc(OC)c(N)c2)cc(OC)c1` [listing 2 of 2 here], the result in data set [3] was Active.
Turning to `COc1cc2c(c(OC)c1OC)-c1ccc(OC)c(=O)cc1[C@@H](NC(C)=O)CC2` [COLCHICINE], the IC50 in the data set on MDA-MB-231 turned out to be 20 nM; with MIA PaCa-2, 25 nM; in the data set with SNU-423 it was 25 nM; in data set [1], 30 nM. The outcome in data set [3] was Active.
Take `COc1cc(/C=C\c2ccc(OC)c(NC(=O)OCCN3CCOCC3)c2)cc(OC)c1` [listing 1 of 2 here]: the IC50 (in the data set with SNU-423; in data set [1]) was 5000 nM each time.
On to `COc1cc(/C=C\c2ccc(OC)c(NC(=O)OCCN3CCOCC3)c2)cc(OC)c1.O=C(O)C(=O)O`, for which the solubility in data set [2] was 5900 µg/mL.
`COc1cc(/C=C\c2ccc3cc[nH]c3c2)cc(OC)c1`: the 50% inhibitory concentration (IC50) was determined as 250 nM in the data set on MDA-MB-231, 200 nM with MIA PaCa-2, 700 nM with SNU-423 and 250 nM in data set [1].
With `COc1cc(/C=C\c2ccc3[nH]cnc3c2)cc(OC)c1`, the IC50 in the data set with MDA-MB-231 was 800 nM; in the data set on MIA PaCa-2 it was 800 nM; with SNU-423 it was 1000 nM; in data set [1], 260 nM.
As for `COc1cc(/C=C\c2ccc(OC)c(N)c2)cc(OC)c1.Cl`, the IC50 in the data set with MDA-MB-231 turned out to be 30 nM; in the data set on MIA PaCa-2, 40 nM; with SNU-423, 30 nM; in data set [1], 30 nM; in the data set on HL-60, 30 nM. The same molecule came in with a solubility in data set [2] of 6000 µg/mL.
On to `COc1cc(/C=C\c2ccc(OC)c(N)c2)cc(OCC(=O)O)c1`, for which the IC50 in data set [1] is above 10000 nM.
With `CCOc1cc(/C=C\c2ccc(OC)c(N)c2)cc(OC)c1`, half-maximal inhibition in data set [1] (IC50) required 80 nM. In addition, in data set [3], the outcome was Active.
In data set [2], `COc1cc(/C=C\c2ccc(OC)c(NC(=O)OCCN3CCOCC3)c2)cc(OC)c1` [listing 2 of 2 here] came in with a solubility below 1000 µg/mL.
Consider `COc1cc(/C=C\c2ccc3c(ccn3C)c2)cc(OC)c1`, for which the IC50 came out at 80 nM in the data set on MDA-MB-231, 80 nM in the data set with MIA PaCa-2, 30 nM in the data set with SNU-423 and 40 nM in data set [1]. Further, the solubility in data set [2] was below 1000 µg/mL.
